KCNQ1 inh – blocks the human KCNQ1 potassium channel | B-score at 10 µM | P51787 | CHO-K1 KCNQ1, FluxOR thallium flux fluorescence; hits give high values | 310,000 tested, 1.3% active | AID 2642;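 active = compounds whose thallium flux B-score, printed positive for inhibition, exceeds three library SD while starting fluorescence stays within three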;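 note: channel opened by potassium depolarization with thallium stimulus after 20 min compound exposure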
Target sequence (P51787 whole entry, looked up): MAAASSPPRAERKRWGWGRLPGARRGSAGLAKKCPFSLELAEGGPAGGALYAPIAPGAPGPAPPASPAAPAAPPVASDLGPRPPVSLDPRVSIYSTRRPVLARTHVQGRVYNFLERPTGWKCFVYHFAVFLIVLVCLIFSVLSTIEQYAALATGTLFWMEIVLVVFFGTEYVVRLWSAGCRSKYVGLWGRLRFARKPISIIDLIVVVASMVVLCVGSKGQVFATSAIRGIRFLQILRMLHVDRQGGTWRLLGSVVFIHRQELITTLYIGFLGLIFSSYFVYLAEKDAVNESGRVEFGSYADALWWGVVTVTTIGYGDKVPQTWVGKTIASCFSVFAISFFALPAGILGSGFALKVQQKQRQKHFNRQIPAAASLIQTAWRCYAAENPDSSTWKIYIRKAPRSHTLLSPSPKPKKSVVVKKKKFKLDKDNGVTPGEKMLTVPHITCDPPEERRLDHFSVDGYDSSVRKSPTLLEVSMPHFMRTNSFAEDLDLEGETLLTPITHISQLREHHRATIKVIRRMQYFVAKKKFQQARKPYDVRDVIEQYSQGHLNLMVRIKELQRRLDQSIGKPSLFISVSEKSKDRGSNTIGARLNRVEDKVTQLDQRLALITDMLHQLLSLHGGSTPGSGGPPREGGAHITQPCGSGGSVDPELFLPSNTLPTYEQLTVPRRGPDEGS
KCNK3 inh – human KCNK3 channel inhibition, primary screen | CHO-KCNK3 thallium flux, FluxOR fluorescence; hits give low values | B-score at 10 µM | 340,000 tested, 0.84% active;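 active = B-score under library mean minus 4 SD, starting fluorescence ratio at most library mean plus 5 SD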;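 note: more negative B-score means stronger inhibition of thallium flux through KCNK3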
Kir21 inh – Kir2.1 (mouse) channel inhibition | P35561 | HEK293-Kir2.1, FluxOR thallium flux fluorescence; hits give low values | B-score at 10 µM | 310,000 tested, 0.85% active;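 active = fluorescence ratio B-score at or below minus 3 SD of library scores, with starting-brightness B-score within 2 SD, cut at about -4.2 in these data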;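 note: channel flux triggered by added potassium and thallium sulfate stimulus; B-score of peak minus minimum fluorescence over baseline after thallium stimulus; more negative B-score means stronger Kir2.1 block with less thallium influx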
KCNQ1 act – human KCNQ1 channel potentiation or activation | AID 2648 | CHO-K1 KCNQ1, thallium flux FluxOR fluorescence; hits give high values | B-score at 10 µM | 310,000 tested, 0.35% active;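 active = fluorescence ratio B-score, a plate-corrected score, at least three library SD, with initial intensity B-score within 5 SD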
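System: CHO-K1 cells stably expressing KCNQ1 / Medium: assay buffer for compound exposure, DMSO matched across wells / Reagent: thallium- and potassium-containing depolarizing buffer / Compound: one concentration, matched DMSO / Incubation: 20 min compound pretreatment at room temperature / Measured by: kinetic FluxOR fluorescence, 10 s baseline plus 110 s post-stimulus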
KCNK9 block – inhibitors of human KCNK9 two-pore domain potassium channel; Q9NPC2; 310,000 tested, 1.2% active; B-score at 10 µM; AID 488922; HEK293 KCNK9, FluxOR thallium flux fluorescence; hits give low values;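 active = ratio B-score over 3 SD below the library mean, with starting fluorescence within 5 SD of its mean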;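 note: negative B-score means less thallium flux so channel inhibition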
hERG protect – hERG (human) protection from proarrhythmic block | Q12809 | CHO-hERG, FluxOR thallium flux, dofetilide IC70 present | activation (rescue from dofetilide block), less the hit threshold, % at 10 µM | 310,000 tested, 0.51% active;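 active = activation above the mean of controls blocked by dofetilide plus 5 SD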;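 note: thallium influx through hERG after potassium depolarization seen as dye fluorescence rise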
KCNQ1 inh valid – human KCNQ1 channel inhibition, validation assay | KCNQ1 cell line, FluxOR thallium flux fluorescence | shares compounds with KCNQ1 inh | inhibition, % at 10 µM | AID 588353 | 1,600 tested, 93% active;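 active = primary screen active, with duplicate mean exceeding buffer control mean plus 3 SD of buffer wells, cut at about 28% in these data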;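 note: 0% = buffer control ratio and 100% = XE991 inhibitor control ratio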
CHO KCNQ1 ctr – KCNQ1 inhibitor counter-screen hit in parental CHO cells. shares compounds with KCNQ1 inh. 1,600 tested, 21% active. parental CHO-K1, FluxOR thallium flux fluorescence ratio; hits give low values; zero means no signal rise above baseline. fluorescence ratio (Tl flux) at 10 µM;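 active = mean of duplicate thallium-flux fluorescence ratios in parental host cells more than 5 SD below the buffer control mean, cut at about 0.38 in these data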;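 note: ratio is peak minus minimum fluorescence divided by baseline fluorescence; actives read low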
KCNQ1 APC inh – confirmation of human KCNQ1 potassium channel inhibitors by electrophysiology. KCNQ1-CHO cells, automated patch clamp current. calls only at 10 µM. shares compounds with KCNQ1 inh. AID 624120. 490 tested, 20% active;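 active = KCNQ1 current drop exceeding 3 SD of negative control wells, seen in both duplicate runs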;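 note: steady state current during a 2 s step from -80 to +40 mV; negative values mean current inhibition and positive values mean potentiation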
KCNQ2 inh – selectivity of KCNQ1 inhibitors: inhibition of rat KCNQ2 channel; 1,600 tested, 71% active; shares compounds with KCNQ1 inh; inhibition, % at 10 µM; KCNQ2 cells, FluxOR thallium flux fluorescence; AID 651746;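 active = mean percent inhibition of the KCNQ2 thallium signal more than 5 SD above the buffer-only control wells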;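 note: KCNQ2 expressed in CHO cells; 0% = buffer control wells and 100% = XE-991 inhibitor control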
KCNQ1-KCNE1 inh – KCNQ1 inhibitor that also blocks human KCNQ1/KCNE1 channel. shares compounds with KCNQ1 inh. KCNQ1/KCNE1 cells, FluxOR thallium flux fluorescence. inhibition, % at 10 µM. 1,600 tested, 77% active. AID 652147;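 active = mean percent inhibition of duplicate wells above the buffer-only control mean plus 3 SD of those controls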;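 note: 0% = buffer only wells and 100% = XE-991 inhibitor control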
* hit, by the source's call. Only some compounds are listed: those with a hit (about 3.7% of all), similar ones and a draw of the others.

How did Cc1cccc(C(=O)NNC(=O)C(=O)NC(C)(C)C)c1 do in these assays?
KCNQ1 inh: inactive; KCNK3 inh: inactive; Kir21 inh: 0.81; KCNQ1 act: inactive; KCNK9 block: inactive; hERG protect: -2

How did O=C(Nc1csnn1)c1csnn1 do in these assays?
KCNQ1 inh: inactive; KCNK3 inh: inactive; Kir21 inh: -0.27; KCNQ1 act: inactive; KCNK9 block: inactive; hERG protect: -8

Results for Cc1ccc(CNC(=S)NC2CCC(C(C)(C)C)CC2)cc1 (stereo unspecified) ?
KCNQ1 inh: 13*; KCNK3 inh: inactive; Kir21 inh: -2.6; KCNQ1 act: inactive; KCNK9 block: inactive; hERG protect: -19; KCNQ1 inh valid: 108*; CHO KCNQ1 ctr: 0.45; KCNQ1 APC inh: inactive; KCNQ2 inh: 84%*; KCNQ1-KCNE1 inh: 80%*

What do the screens show for `O=C1N(c2ccccc2C(F)(F)F)O[C@]1(c1ccccc1)C1CCCCC1`?
KCNK3 inh: inactive

What do the screens show for `c1ccc(CN2CCN(c3ncnc4c3[nH]c3ccccc34)CC2)cc1`?
KCNQ1 inh: 7*; KCNK3 inh: inactive; Kir21 inh: -0.57; KCNQ1 act: inactive; KCNK9 block: inactive; hERG protect: -28; KCNQ1 inh valid: 132*; CHO KCNQ1 ctr: 0.45; KCNQ2 inh: 120%*; KCNQ1-KCNE1 inh: 82%*

What do the screens show for `Nc1ccc2nc(-c3ccccc3)c(-c3ccccc3)nc2c1`?
KCNQ1 inh: 15*; KCNK3 inh: inactive; Kir21 inh: -6.9; KCNQ1 act: inactive; KCNK9 block: inactive; hERG protect: -28; KCNQ1 inh valid: 148*; CHO KCNQ1 ctr: 0.21*; KCNQ2 inh: inactive; KCNQ1-KCNE1 inh: inactive

Results for N#Cc1c(-c2ccccc2)nc(SCC(=O)Nc2ccc(OC(F)(F)Cl)cc2)[nH]c1=O ?
KCNQ1 inh: inactive; KCNK3 inh: inactive; Kir21 inh: 0.99; KCNQ1 act: inactive; KCNK9 block: inactive; hERG protect: -2

Results for S=c1[nH]c2ccccc2o1 ?
KCNQ1 inh: inactive; KCNK3 inh: inactive; Kir21 inh: -0.64; KCNQ1 act: inactive; KCNK9 block: inactive; hERG protect: -4

What do the screens show for `O=C(CSc1ccc2ccccc2c1)Nc1ccncc1`?
KCNQ1 inh: 7*; KCNK3 inh: inactive; Kir21 inh: -0.68; KCNQ1 act: inactive; KCNK9 block: inactive; hERG protect: -10; KCNQ1 inh valid: 90*; CHO KCNQ1 ctr: 0.54; KCNQ1 APC inh: inactive; KCNQ2 inh: 75%*; KCNQ1-KCNE1 inh: inactive

What do the screens show for `O=C(Nc1cc(Cl)cc(Cl)c1)C(c1ccccc1)N1CCCCC1` (stereo unspecified)?
KCNQ1 inh: 8*; KCNK3 inh: inactive; Kir21 inh: 0.57; KCNQ1 act: inactive; KCNK9 block: inactive; hERG protect: -8; KCNQ1 inh valid: 120*; CHO KCNQ1 ctr: 0.36*; KCNQ2 inh: 122%*; KCNQ1-KCNE1 inh: 114%*

Compound activity: PubChem, Johns Hopkins Ion Channel Center
